These results are taken from ChEMBL document CHEMBL1142293, “Thiol-based angiotensin-converting enzyme 2 inhibitors: P1 modifications for the exploration of the S1 subsite” (Bioorg Med Chem Lett, 2008).

Settings in all cases: read-out: Ki app
Experiment [1] concerns the target Neprilysin (Homo sapiens, UniProt P08473). Kind of experiment: Inhibition of human recombinant NEP by fluorescence assay. The gist of the method:
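Recombinant human NEP at 0.15 nM was assayed with 2 μM FAM-[…]TAMRA)-NH2 substrate. Inhibitor was pre-incubated, then substrate added. Fluorescence gave Ki App, with average %CV 43%.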

For experiment [2], the target named is Angiotensin-converting enzyme 2 (Homo sapiens, UniProt Q9BYF1). Kind of experiment: Inhibition of human recombinant ACE2 by fluorescence assay. The gist of the method:
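Fluorescence assay with 0.4 nM recombinant human ACE2 and 30 μM MCA-Tyr-Val-Ala-Asp-Ala-Pro-Lys(DNP)-OH substrate. Pre-incubation with inhibitor preceded substrate addition. Apparent Ki was reported, with average %CV 45%. Thiols were diluted from 10 mM stocks in 50% aqueous acetonitrile just before assay.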

Experiment [3] concerns the target Angiotensin-converting enzyme (Homo sapiens, UniProt P12821). Nature of the experiment: Inhibition of human recombinant ACE by fluorescence assay. The essentials: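 Recombinant human ACE at 0.5 nM was incubated with 10 μM MCA-Ala-Ser-Asp-Lys-Dap(DNP)-OH substrate. Buffer was 1 μM Zn(OAc)2, 100 μM TCEP reducing agent, 50 mM Hepes, 300 μM CHAPS and 300 mM NaCl, pH 7.5. Inhibitor was pre-incubated before substrate was added. Fluorescence read-out gave apparent Ki.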

The target of experiment [4] is T1, Carboxypeptidase A1 (Homo sapiens, UniProt P15085).
T1 sequence (P15085 whole entry): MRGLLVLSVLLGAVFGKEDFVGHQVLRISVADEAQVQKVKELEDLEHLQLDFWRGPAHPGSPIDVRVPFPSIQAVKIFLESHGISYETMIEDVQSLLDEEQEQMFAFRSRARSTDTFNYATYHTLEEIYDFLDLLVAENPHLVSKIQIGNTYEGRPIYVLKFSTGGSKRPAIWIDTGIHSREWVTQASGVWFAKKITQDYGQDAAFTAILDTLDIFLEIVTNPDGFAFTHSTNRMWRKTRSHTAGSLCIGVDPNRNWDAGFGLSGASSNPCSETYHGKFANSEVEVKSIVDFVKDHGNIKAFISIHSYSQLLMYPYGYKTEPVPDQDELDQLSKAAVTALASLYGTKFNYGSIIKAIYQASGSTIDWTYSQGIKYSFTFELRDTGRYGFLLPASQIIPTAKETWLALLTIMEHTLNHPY
Nature of the experiment: Inhibition of human recombinant carboxy peptidase A1 by fluorescence assay.

Angiotensin-converting enzyme 2, sequence (Q9BYF1 whole entry): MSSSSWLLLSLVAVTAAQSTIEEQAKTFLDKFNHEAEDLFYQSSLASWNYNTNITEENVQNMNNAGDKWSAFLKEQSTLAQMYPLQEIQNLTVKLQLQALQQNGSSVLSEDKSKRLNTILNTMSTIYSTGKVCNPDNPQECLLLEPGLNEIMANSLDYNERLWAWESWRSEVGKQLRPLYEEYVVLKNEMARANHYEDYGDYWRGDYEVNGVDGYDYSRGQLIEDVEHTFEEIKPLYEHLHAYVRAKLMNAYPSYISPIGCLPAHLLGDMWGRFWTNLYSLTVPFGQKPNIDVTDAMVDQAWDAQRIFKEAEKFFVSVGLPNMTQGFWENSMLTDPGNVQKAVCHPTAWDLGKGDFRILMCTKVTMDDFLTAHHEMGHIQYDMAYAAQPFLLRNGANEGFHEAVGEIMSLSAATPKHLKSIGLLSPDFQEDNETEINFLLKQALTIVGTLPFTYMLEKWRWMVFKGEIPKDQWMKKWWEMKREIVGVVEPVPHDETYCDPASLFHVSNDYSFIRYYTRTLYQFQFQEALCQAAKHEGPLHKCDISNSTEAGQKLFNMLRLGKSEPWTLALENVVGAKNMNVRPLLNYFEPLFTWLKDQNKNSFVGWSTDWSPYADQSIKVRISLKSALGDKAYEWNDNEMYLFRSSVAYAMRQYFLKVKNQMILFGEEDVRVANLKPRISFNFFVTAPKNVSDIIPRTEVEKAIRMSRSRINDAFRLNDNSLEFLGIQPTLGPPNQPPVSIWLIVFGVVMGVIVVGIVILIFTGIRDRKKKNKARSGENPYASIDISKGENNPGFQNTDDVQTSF
Angiotensin-converting enzyme, sequence (P12821 whole entry): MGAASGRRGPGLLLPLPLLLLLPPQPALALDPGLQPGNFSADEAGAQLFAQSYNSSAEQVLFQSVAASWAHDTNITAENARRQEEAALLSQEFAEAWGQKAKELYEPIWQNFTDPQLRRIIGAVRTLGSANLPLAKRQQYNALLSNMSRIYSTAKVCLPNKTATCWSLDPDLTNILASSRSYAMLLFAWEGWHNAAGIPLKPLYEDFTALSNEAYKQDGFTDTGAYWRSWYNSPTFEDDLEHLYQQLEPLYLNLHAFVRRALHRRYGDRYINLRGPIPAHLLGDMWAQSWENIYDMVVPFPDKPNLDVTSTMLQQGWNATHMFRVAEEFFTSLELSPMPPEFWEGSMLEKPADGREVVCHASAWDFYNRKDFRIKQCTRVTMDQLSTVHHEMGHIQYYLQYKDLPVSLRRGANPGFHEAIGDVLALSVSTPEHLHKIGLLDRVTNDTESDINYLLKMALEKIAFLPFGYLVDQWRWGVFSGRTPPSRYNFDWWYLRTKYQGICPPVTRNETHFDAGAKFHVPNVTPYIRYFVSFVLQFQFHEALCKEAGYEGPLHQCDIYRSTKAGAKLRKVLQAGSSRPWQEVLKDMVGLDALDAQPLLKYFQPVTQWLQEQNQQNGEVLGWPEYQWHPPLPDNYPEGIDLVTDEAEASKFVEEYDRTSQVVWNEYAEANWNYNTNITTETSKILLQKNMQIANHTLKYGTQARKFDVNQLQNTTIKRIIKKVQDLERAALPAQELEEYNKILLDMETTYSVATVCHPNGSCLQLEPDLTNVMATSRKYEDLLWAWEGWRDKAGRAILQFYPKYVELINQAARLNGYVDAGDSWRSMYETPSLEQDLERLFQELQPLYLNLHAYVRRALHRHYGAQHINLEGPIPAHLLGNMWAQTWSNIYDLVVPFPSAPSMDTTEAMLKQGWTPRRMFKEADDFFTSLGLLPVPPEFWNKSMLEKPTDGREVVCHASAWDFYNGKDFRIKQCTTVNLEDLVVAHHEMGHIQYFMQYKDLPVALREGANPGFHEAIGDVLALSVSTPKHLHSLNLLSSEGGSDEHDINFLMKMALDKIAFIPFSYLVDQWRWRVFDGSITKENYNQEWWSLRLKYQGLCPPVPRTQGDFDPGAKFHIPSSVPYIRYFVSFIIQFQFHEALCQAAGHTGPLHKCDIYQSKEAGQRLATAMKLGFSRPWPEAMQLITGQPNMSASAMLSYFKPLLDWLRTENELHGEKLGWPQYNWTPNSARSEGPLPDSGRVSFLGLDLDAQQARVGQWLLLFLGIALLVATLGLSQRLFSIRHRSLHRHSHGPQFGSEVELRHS
Neprilysin, sequence (P08473 whole entry): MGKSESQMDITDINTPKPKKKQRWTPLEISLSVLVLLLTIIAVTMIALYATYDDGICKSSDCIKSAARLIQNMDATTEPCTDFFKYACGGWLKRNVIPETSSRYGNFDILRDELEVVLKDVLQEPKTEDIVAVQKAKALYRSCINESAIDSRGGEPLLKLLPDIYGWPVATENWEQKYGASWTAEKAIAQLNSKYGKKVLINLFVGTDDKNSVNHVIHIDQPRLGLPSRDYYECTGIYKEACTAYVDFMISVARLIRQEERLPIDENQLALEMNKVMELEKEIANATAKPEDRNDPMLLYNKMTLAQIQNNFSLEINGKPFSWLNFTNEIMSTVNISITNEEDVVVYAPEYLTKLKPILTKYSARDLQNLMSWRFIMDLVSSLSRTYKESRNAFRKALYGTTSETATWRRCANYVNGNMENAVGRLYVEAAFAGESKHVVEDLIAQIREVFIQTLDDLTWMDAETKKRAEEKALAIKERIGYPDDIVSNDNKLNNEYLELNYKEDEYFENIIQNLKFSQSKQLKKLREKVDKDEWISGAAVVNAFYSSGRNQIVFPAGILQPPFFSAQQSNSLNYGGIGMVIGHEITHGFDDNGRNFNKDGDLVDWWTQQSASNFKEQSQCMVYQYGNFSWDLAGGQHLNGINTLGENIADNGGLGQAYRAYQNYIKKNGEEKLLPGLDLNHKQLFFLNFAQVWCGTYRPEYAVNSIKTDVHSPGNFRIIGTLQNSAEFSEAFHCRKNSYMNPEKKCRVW

Regarding `CC[C@H](S)C(=O)N[C@@H](Cc1ccc(-c2ccccc2)cc1)C(=O)O`, the Ki in experiment [1] was 0.0008 µM; in experiment [2], 0.0014 µM; in experiment [3] it was 0.0086 µM; in experiment [4] it was 9.3 µM.

Regarding `O=C(O)[C@H](Cc1ccc(-c2ccccc2)cc1)NC(=O)[C@@H](S)Cc1ccc2ccccc2c1`, the Ki in experiment [1] was found to be 0.14 µM; in experiment [2], 0.55 µM; in experiment [3], 0.21 µM; in experiment [4], 32 µM.

Consider `O=C(O)[C@H](Cc1ccc(-c2ccccc2)cc1)NC(=O)[C@@H](S)c1ccccc1`, for which the Ki in experiment [1] is 0.41 µM; in experiment [2], 0.084 µM; in experiment [3] it was over 10 µM.

On to `O=C(N[C@@H](Cc1ccc(-c2ccccc2)cc1)C(=O)O)[C@H](S)Cc1ccccc1`, for which the Ki in experiment [1] was 0.0013 µM; in experiment [2], 1.4 µM; in experiment [3], 0.52 µM; in experiment [4] it was 0.31 µM.

For `CC(C)(C)C[C@H](S)C(=O)N[C@@H](Cc1ccc(-c2ccccc2)cc1)C(=O)O`, the Ki in experiment [1] came to 0.0026 µM; in experiment [2] it was 0.0071 µM; in experiment [3] it was 2.7 µM; in experiment [4], 22 µM.

Consider `O=C(O)[C@H](Cc1ccc(-c2ccccc2)cc1)NC(=O)[C@@H](S)CCc1ccccc1`, for which the Ki in experiment [1] stood at 0.0026 µM; in experiment [2], 0.86 µM; in experiment [3], 0.093 µM; in experiment [4], 5 µM.

On to `O=C(O)[C@H](Cc1ccc(-c2ccccc2)cc1)NC(=O)[C@@H](S)Cc1ccccc1`, for which the Ki in experiment [1] came to 0.0011 µM; in experiment [2], 0.086 µM; in experiment [3], 0.03 µM; in experiment [4], 1.2 µM.

On to `CC(C)(S)C(=O)N[C@@H](Cc1ccc(-c2ccccc2)cc1)C(=O)O`, for which the values for the Ki in experiment [1], in experiment [2] and in experiment [3] were 0.73 µM, 2.3 µM and 3.4 µM, respectively.

As for `O=C(CS)N[C@@H](Cc1ccc(-c2ccccc2)cc1)C(=O)O`, the Ki in experiment [1] came out at 0.013 µM; in experiment [2], 0.32 µM; in experiment [3], 0.016 µM; in experiment [4], 1.7 µM.

For `O=C(O)[C@H](Cc1ccc(-c2ccccc2)cc1)NC(=O)[C@@H](S)CC1CCCCC1`, the Ki in experiment [1] was found to be 0.13 µM; in experiment [2] it was 0.42 µM; in experiment [3] it was 0.84 µM; in experiment [4], 17 µM.

For the compound `CCCC[C@H](S)C(=O)N[C@@H](Cc1ccc(-c2ccccc2)cc1)C(=O)O`, the Ki in experiment [1] was found to be 0.0012 µM; in experiment [2], 0.0018 µM; in experiment [3] it was 0.0093 µM; in experiment [4], 8.9 µM.

On to `CC(C)C[C@H](S)C(=O)N[C@@H](Cc1ccc(-c2ccccc2)cc1)C(=O)O`, for which the Ki in experiment [1] stood at 0.00028 µM; in experiment [2], 0.0014 µM; in experiment [3], 0.0032 µM; in experiment [4] it was 11 µM.

For the compound `O=C(O)[C@H](Cc1ccc(-c2ccccc2)cc1)NC(=O)[C@@H](S)C1CCCC1`, the Ki in experiment [1] amounted to 0.038 µM; in experiment [2], 0.0018 µM; in experiment [3], 0.7 µM; in experiment [4], 12 µM.

For the compound `C[C@H](S)C(=O)N[C@@H](Cc1ccc(-c2ccccc2)cc1)C(=O)O`, the Ki worked out at 0.023 µM in experiment [1], 0.0069 µM in experiment [2], 0.021 µM in experiment [3] and 14 µM in experiment [4].

As to `CC[C@@H](C)[C@H](S)C(=O)N[C@@H](Cc1ccc(-c2ccccc2)cc1)C(=O)O`, the Ki stood at 0.027 µM in experiment [1], 0.0015 µM in experiment [2], 0.49 µM in experiment [3] and 11 µM in experiment [4].

As for `O=C(O)[C@H](Cc1ccc(-c2ccccc2)cc1)NC(=O)[C@@H](S)C1CCCCC1`, the Ki in experiment [1] is 1.3 µM; in experiment [2] it was 0.065 µM; in experiment [3], 13 µM; in experiment [4], 12 µM.

As to `O=C(O)[C@H](Cc1ccc(-c2ccccc2)cc1)NC(=O)[C@@H](S)C1CCC1`, the Ki in experiment [1] was 0.0054 µM; in experiment [2] it was 0.0024 µM; in experiment [3], 0.62 µM; in experiment [4], 12 µM.

`CC(C)[C@H](S)C(=O)N[C@@H](Cc1ccc(-c2ccccc2)cc1)C(=O)O`: the Ki in experiment [1] turned out to be 0.013 µM; in experiment [2] it was 0.0015 µM; in experiment [3], 0.2 µM; in experiment [4], 17 µM.

For `CC[C@H](C)[C@H](S)C(=O)N[C@@H](Cc1ccc(-c2ccccc2)cc1)C(=O)O`, the Ki in experiment [1] is 0.0024 µM; in experiment [2], 0.0016 µM; in experiment [3] it was 0.2 µM; in experiment [4], 15 µM.
